In ChEMBL document CHEMBL2029254, “Use of libraries to access new chemical space: applications to CRTH2” (Bioorg Med Chem Lett, 2012):
Each block holds one compound with its values, some of them ahead of it.

Columns and labels:
[1] = molecular target: T1, Prostaglandin D2 receptor 2 (Homo sapiens) (UniProt Q9Y5Y4); test: Displacement of [3H]PGD2 from human CRTH2 receptor expressed in CHO cell membrane at 2.8 uM after 120 mins by scintillation counting; assay type: cell membranes
T1 sequence (whole entry): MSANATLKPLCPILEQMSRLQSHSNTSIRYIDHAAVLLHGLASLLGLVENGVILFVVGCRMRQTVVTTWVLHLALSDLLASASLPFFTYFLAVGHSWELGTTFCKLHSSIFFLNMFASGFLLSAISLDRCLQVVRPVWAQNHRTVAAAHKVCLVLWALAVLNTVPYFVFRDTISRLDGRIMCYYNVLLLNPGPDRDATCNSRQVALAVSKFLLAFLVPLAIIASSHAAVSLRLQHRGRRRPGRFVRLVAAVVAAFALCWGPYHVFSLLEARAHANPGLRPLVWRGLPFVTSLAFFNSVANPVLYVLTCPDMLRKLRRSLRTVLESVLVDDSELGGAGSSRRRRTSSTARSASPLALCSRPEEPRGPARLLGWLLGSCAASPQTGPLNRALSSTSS

[2] = molecular target: T2, Prostaglandin D2 receptor 2 (Homo sapiens, UniProt Q9Y5Y4); test: Displacement of [3H]PGD2 from human CRTH2 receptor expressed in CHO cell membrane after 120 mins by scintillation counting; assay type: cell membranes
T2 sequence (Q9Y5Y4 whole entry): T1 sequence (whole entry)
In short: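 Ki derived from the displacement IC50 by the Cheng–Prusoff relationship, using the KD and radioligand concentration supplied by the analyser. Values are geometric means of three or more independent determinations.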

Structure (SMILES): O=C(O)Cn1cnc2c1CCN(C(=O)c1csc(-c3ccccc3)n1)C2
inhibition [1]: > 40%
Ki [2]: 752 nM

Structure (SMILES): O=C(O)COc1ccccc1COc1ccc(F)cc1C1CC1
inhibition [1]: > 40%
Ki [2]: 591 nM

Structure (SMILES): CCc1nn(Cc2cc(Cl)ccc2Cl)c(CC)c1CC(=O)O
inhibition [1]: > 40%
Ki [2]: 623 nM

Structure (SMILES): CCc1nn(CC(=O)O)c(CC)c1Cc1ccc2ccccc2c1
inhibition [1]: > 40%
Ki [2]: 631 nM

Structure (SMILES): CCc1nn(Cc2ccc3ccccc3c2)c(CC)c1CC(=O)O
inhibition [1]: > 40%
Ki [2]: 574 nM

Structure (SMILES): CCc1nn(Cc2cccc(Br)c2)c(CC)c1CC(=O)O
inhibition [1]: > 40%
Ki [2]: 563 nM

These reach a lower Ki [2]. Values come first.

inhibition [1]: > 40%
Ki [2]: 333 nM
Structure (SMILES): CCCNC(=O)c1ccccc1OCc1cccc(C)c1OCC(=O)O

inhibition [1]: > 40%
Ki [2]: 247 nM
Structure (SMILES): O=C(O)COc1ccccc1COc1ccc(Cl)cc1-c1ccno1

inhibition [1]: > 40%
Ki [2]: 492 nM
Structure (SMILES): Cc1ccc2cccc(OCc3ccccc3OCC(=O)O)c2n1

inhibition [1]: > 40%
Ki [2]: 520 nM
Structure (SMILES): Cc1ccc(Cl)cc1OCc1ccccc1OCC(=O)O
